Data on 1 compound can be found in publication PMC7114209 (Antiviral Research, 2008).

Series [1] in a line: Cell growth and viability assay. In kind it is cell-based. The conditions noted are these: human, Raji cells, CC50, cytotoxic concentration that decreased cell viability to 50% of untreated cells, MTT, mean ± S.D. of three experiments. The procedure, abridged: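 Raji cells (latently EBV-infected, non-producer) kept at 4–6 × 10^5 cells/ml in RPMI 1640 with 10% FCS, penicillin and streptomycin. Cells were seeded in 96-well plates and exposed to a range of test compound concentrations for 3 days. MTT was then added for 6 h at 37 °C and solubilised in 0.04 M HCl–isopropanol. Absorbance was read at 595 nm against 655 nm. CC50 is relative to the no-drug control.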

For series [2], the system named is EBV DNA in P3HR-1 cells. The following applies: ref Lin, 2003; cited from earlier work.
Series [3] relates to EBV DNA in Raji cells. The following applies: latently infected Raji cells, not superinfected; ref Lin, 2003; cited from earlier work.

A word on the CC50: it is the concentration that lowers cell viability or growth by half. Lower therefore signals greater toxicity to the cells. With `CC1(C)[C@@H](O[C@H]2O[C@H](C(=O)O)[C@@H](O)[C@H](O)[C@H]2O[C@@H]2O[C@H](C(=O)O)[C@@H](O)[C@H](O)[C@H]2O)CC[C@]2(C)[C@H]3C(=O)C=C4[C@@H]5C[C@@](C)(C(=O)O)CC[C@]5(C)CC[C@@]4(C)[C@]3(C)CC[C@@H]12` [GL (18β-GL), Glycyrrhizic acid], it took 4.5 ± 0.16 mM to reach half-maximal cytotoxicity in series [1] (CC50 at 3 days). The “effect on EBV DNA” value in series [2] and in series [3] was “no effects” throughout.
